Compound activity as filed in PubChem BioAssay.
PABP FP inh: PABP-poly(A) binding inhibition | PABP-poly(A) RNA binding, fluorescence polarization | calls only at 35 µM | actives 1% (n = 290,000) | AID 2014;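 note: calls also rest on retests at 20 µM and on dose response follow-up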
Target sequence (P11940 whole entry, looked up): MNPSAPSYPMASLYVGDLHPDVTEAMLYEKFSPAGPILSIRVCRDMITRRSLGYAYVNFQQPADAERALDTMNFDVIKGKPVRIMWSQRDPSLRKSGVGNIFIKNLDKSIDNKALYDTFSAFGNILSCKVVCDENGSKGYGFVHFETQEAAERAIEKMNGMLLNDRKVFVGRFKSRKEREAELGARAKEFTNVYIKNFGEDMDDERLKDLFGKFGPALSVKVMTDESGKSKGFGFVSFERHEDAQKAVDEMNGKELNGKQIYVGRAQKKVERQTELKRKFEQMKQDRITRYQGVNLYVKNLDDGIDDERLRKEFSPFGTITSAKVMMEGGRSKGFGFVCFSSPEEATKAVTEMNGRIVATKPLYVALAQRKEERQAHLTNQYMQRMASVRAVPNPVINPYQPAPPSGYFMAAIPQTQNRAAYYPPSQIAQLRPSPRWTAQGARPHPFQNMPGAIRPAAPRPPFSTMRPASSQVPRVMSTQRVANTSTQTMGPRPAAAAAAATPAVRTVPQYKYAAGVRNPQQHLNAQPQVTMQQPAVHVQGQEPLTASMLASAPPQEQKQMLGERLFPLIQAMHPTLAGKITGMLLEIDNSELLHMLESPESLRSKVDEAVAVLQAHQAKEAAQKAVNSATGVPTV
IMP-1 inh: inhibitors of Pseudomonas aeruginosa IMP-1 metallo-beta-lactamase | AID 1556 | purified IMP-1, nitrocefin hydrolysis, epi-absorbance fluorescence | actives 0.45% (n = 290,000) | inhibition, % at 5.6 µM;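 active = inhibition above the mean plus 3 SD of all compounds in the same screening run, cut at about 4.5% in these data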;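 note: 0% = IMP-1 with DMSO and 100% = DMSO wells lacking enzyme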
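assay system = purified recombinant IMP-1 metallo-beta-lactamase enzyme | schedule = 15 min preincubation plus 25 min reaction at 25 °C | signal = Epi-absorbance fluorescence, 480 nm excitation, 530 nm emission | read-out basis = percent inhibition from optical density relative to buffer-blank wells | controls = IMP-1 with DMSO as 0%, enzyme-free DMSO as 100%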
VIM-2 inhibitor: inhibitors of Pseudomonas aeruginosa VIM-2 metallo-beta-lactamase; purified VIM-2, nitrocefin hydrolysis, epi-absorbance fluorescence; inhibition, % at 5.6 µM; actives 0.89% (n = 290,000); AID 1527;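 active = inhibition above the mean of all tested compounds plus 3 SD, cutoff set per screening run, cut at about 7.5% in these data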;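 note: red hydrolysis product quenches plate fluorescence so inhibitors raise well fluorescence; 0% = enzyme with DMSO and 100% = DMSO without enzyme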
MLLE-PAM2 inh: inhibitors of microRNA-mediated deadenylation, human PABP1 MLLE binding; P11940; inhibition, % at 20 µM; actives 0.36% (n = 360,000); AID 588489; GST-MLLE / FITC-PAM2 fluorescence polarization; in the data active = inhibition above about 35%, passing the limit was not always enough;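 note: plate controls were DMSO wells with GST-MLLE for no effect and wells lacking GST-MLLE protein for full effect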
eIF4H FP inh: inhibitors of RNA binding by human eIF4H; eIF4H fluorescence polarization binding assay; inhibition, % at 35 µM; Q15056; AID 2012; actives 0.94% (n = 290,000);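 note: calls also rest on retests at 20 µM and on dose response follow-up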
* marks the source's active call; other numbers are inactive results; i = inactive; ? = inconclusive; · = not tested or not shown; + = active, no number. Rows were chosen to be rich in hits. Some 2.2% of all compounds tested hit in one or more screens of this group. Unless noted, the rule behind the calls is not given here.

SMILES	PABP FP inh	IMP-1 inh	VIM-2 inhibitor	MLLE-PAM2 inh	eIF4H FP inh
O=C(COC(=O)CCc1c[nH]c(=O)[nH]1)Nc1cccc(Cl)c1	i	-2	-1	39*	16
COc1ccc(N2C(=O)CSC2c2ccc(F)cc2)cc1 (stereo unspecified)	i	-1	-1	-6	-5
Cc1c(OCC(=O)N2C[C@H]3C[C@@H](C2)c2cccc(=O)n2C3)ccc2c3c(c(=O)oc12)CCC3	i	-2	12*	9	-3
O=C(N/N=C/c1ccc(OC(=O)c2cccc(Br)c2)cc1)c1cccnc1	i	9.7*	-1	-5	-8
C=CCn1c(=N)c(C(=O)OCC)cc2c(=O)n3cc(C)ccc3nc21	i	·	·	·	9
CCC(C(=O)OCC(=O)c1ccc(OC)cc1OC)c1ccccc1 (stereo unspecified)	·	·	·	-6	·
COc1ccc(CCn2c(=N)c(C(=O)NC3CCCC3)cc3c(=O)n4ccccc4nc32)cc1OC	i	-2	10*	-59	-7
CC1CC(C)(C)NC(=S)S1 (stereo unspecified)	i	-1	3	41*	-4
C[C@@H]1NS(=O)(=O)[C@H]2C[C@@H]3C=C[C@]2(O3)[C@H]1OC(=O)c1ccc(C(C)(C)C)cc1	·	·	·	6	·
COCCNC(=O)C(c1cccs1)N(Cc1ccccc1)C(=O)Cn1nnc2ccccc21 (stereo unspecified)	i	-1	-4	-2	-2
O=C1NC(=S)NC(=O)C1=Cc1ccccc1C(=O)O	·	·	·	11	·
COc1ccccc1C(=O)Nc1ncc2c(n1)CC(c1ccco1)CC2=O (stereo unspecified)	+	-6	0	7	74*
O=c1[nH]c(=O)n(-c2ccccc2)c2c1C(C(F)(F)F)(C(F)(F)F)N=C(CCC1CCCCC1)N2	i	-2	-2	7	1
COc1ccc(CC(=O)NC2CCN(CC(=O)Nc3ccc4c(c3)OCCO4)CC2)cc1OC	i	12*	-4	0	0
S=c1nc(-c2sccc2OCc2ccc(Cl)cc2Cl)[nH][nH]1	i	-3	-2	37*	9
COC(=O)c1ccccc1NC(=S)NC(=O)c1ccc2c(c1)OCO2	i	-3	-3	42*	-5
O=C(CCCN1C(=O)/C(=C\c2ccco2)SC1=S)Nc1ccc(O)cc1C(=O)O	·	4	-3	24	·
Cc1cc(-c2sccc2C)nc(-n2cccc2)n1	+	0	-1	3	?
COCCN(C(=O)c1ccc(C)c(S(=O)(=O)N2CCOCC2)c1)c1c(N)n(CC(C)C)c(=O)[nH]c1=O	·	·	·	-90	·
Cn1c(O)c(C=Nc2ccc(N3CCOCC3)cc2)c(=O)n(C)c1=S	i	-3	-2	-64	?
O=C(O)CSC1CC(=O)N(c2ccc(Cl)c(Cl)c2)C1=O (stereo unspecified)	i	-1	0	41*	-8
CCOC(=O)/C(N=Nc1sc(C(=O)OC)c(C)c1C(=O)OCC)=C(\O)CCl	i	4.7*	0	18	-13
CCOC(=S)SCc1cn2cccc(C)c2n1	i	-2	3	39*	56
CC(C)(C)c1cc(C(=O)N/N=C/c2ccco2)n[nH]1	i	-6	-3	-6	22
COc1ccc2c(c1)c(CC(=O)Nc1ccc(C(C)=O)cc1)c(C)n2C(=O)c1ccc(Cl)cc1	+	-1	-1	-10	53*
SMILES	PABP FP inh	IMP-1 inh	VIM-2 inhibitor	MLLE-PAM2 inh	eIF4H FP inh
O=C(COc1cc2oc(=O)c3c(c2cc1Cl)CCC3)N1C[C@H]2C[C@@H](C1)c1cccc(=O)n1C2	i	0	11*	-2	0
Nc1cc(-c2ccc(Br)cc2)nn1Cc1ccccc1	i	-3	-4	23	-3
CCc1cc(=O)oc2cc(C)cc(OCC(=O)NC3CC3)c12	i	-4	1	-13	-20
CO/N=C/C1C(=O)NN=C1c1ccccc1 (stereo unspecified)	+	-3	-4	5	?
c1cnc(SCCOc2cccc3ccccc23)nc1	i	4.8*	-1	-13	0
CC(C)C(C(=O)O)N1C(=O)/C(=C/C=C/c2ccco2)SC1=S (stereo unspecified)	+	5.8*	-1	-4	91*
COC(=O)c1[nH]c2cc(OC)c(OC)cc2c1NC(=O)CN1C[C@H]2C[C@@H](C1)c1cccc(=O)n1C2	·	·	·	6	·
Cc1cc2nc3c(=O)n(CCc4ccccc4)c(=O)[nH]c3nc2cc1N	?	3	5	i	?
O=C(CC1CS(=O)(=O)CC1CC(=O)Oc1ccccc1F)Oc1ccccc1F (stereo unspecified)	i	-2	-4	5	5
O=C(NCC1CCCO1)C1CCCN(S(=O)(=O)c2cccc(C(F)(F)F)c2)C1 (stereo unspecified)	i	4.6*	1	-6	-7
CCCOc1ccc(C(=O)NCC(c2cccs2)N(C)C)cc1 (stereo unspecified)	i	-4	-2	11	-9
COc1ccc(NC(=O)C2CC(=O)N(c3ccc(C)cc3)C2)cc1S(=O)(=O)N1CCCCC1 (stereo unspecified)	·	·	·	7	·
COc1ccc(C(=O)C[n+]2cn(C(F)F)c3ccccc32)c(F)c1	i	-1	0	2	0
COc1ccc(/C=C/C(=O)Nc2ccc(S(=O)(=O)Nc3onc(C)c3C)cc2)cc1OC	i	-4	-3	10	1
CC(=O)Nc1ccc(S(=O)(=O)N(C)CC(=O)OC2CCCCC2=O)cc1 (stereo unspecified)	·	·	·	2	·
CCOc1ccc(N2CSC3=C(C#N)C(c4ccco4)CC(=O)N3C2)cc1 (stereo unspecified)	+	-2	-5	-5	92*
CC1CCN(c2[nH]c(=S)c(C#N)c3c2CCCC3)CC1	i	-4	1	3	1
CC(=O)CSc1ncnc2sc3c(c12)CCC3	i	-2	1	-7	4
CC1=NC(=O)C(N=Nc2cccc(C(=O)O)c2)N1c1ccccc1 (stereo unspecified)	+	-5	1	-111	13*
CC1(C)CC(=O)C=C(Nc2cccc(F)c2)C1	i	-1	0	9	-13
Cc1ccc(S(=O)(=O)N2[C@@H](c3ccc(F)cc3)C(C(=O)O)=C[C@H]2CC2CCCC2)cc1	·	·	·	-10	·
CSc1ccc(/C=C2\C(=N)N3N=C(CC(=O)N4CCOCC4)SC3=NC2=O)cc1	i	-3	-3	-2	-6
O=C(COC(=O)CCCOc1ccc(Cl)cc1Cl)Nc1cccc(Cl)c1	i	2	-1	-12	-14
Cc1onc(-c2ccccc2Cl)c1C(=O)NCc1ccc(F)cc1	i	-3	-1	12	-1
O=S(=O)(c1ccc(-c2ccon2)s1)N1CCN(c2ccccn2)CC1	i	79*	-2	-11	4
O=S1(=O)CC(O)C(Nc2ccc(Cl)cc2)C1 (stereo unspecified)	i	-2	-1	7	-3
COc1cc2c(cc1OC)C(c1ccccc1)CC2=O (stereo unspecified)	i	10*	2	-5	17
O=C(CSc1ccccn1)Nc1cccc(S(=O)(=O)N2CCCC2)c1	·	·	·	6	·
CC(=O)c1cccc(N(CC(=O)NC2CCCCC2)C(=O)CNC(=O)c2cccs2)c1	i	1	-1	6	-3
COc1ccc(Cl)cc1CN1CCN(c2nc(C)cc(C)c2C#N)CC1	+	-2	1	2	46*
